Source: ChEMBL document CHEMBL1932977, “Synthesis of pyrazolo[3,4-b]pyridines under microwave irradiation in multi-component reactions and their antitumor and antimicrobial activities - Part 1” (Eur J Med Chem, 2012)
Converted amounts (≈) assume the structure as drawn. The source made the active and inactive calls. The rule behind the calls is not given here.

How the values were obtained:
[1] = test system: Penicillium expansum; test: Antifungal activity against Penicillium expansum at 10 mg/ml after 24 hrs by cut-plug method; type: functional
Method in brief: (§1)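 Cut-plug agar diffusion. Bacteria grown on nutrient agar and fungi on Sabouraud agar slopes, strains from a university culture collection. Plates seeded with 1 ml of diluted inoculum (10⁷ CFU/ml) spread after solidification. Wells cut and filled with compound in DMSO at 10 mg/ml. Plates incubated at 30 °C for 24 h, then inhibition-zone diameters (mm) measured.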

[2] = test system: Serratia; test: Antibacterial activity against Serratia at 10 mg/ml after 24 hrs by cut-plug method; type: functional; method in brief: as §1
[3] = test system: Bacillus; test: Antibacterial activity against Bacillus at 10 mg/ml after 24 hrs by cut-plug method; type: functional; method in brief: as §1
[4] = test system: Enterobacter cloacae; test: Antibacterial activity against Enterobacter cloacae at 10 mg/ml after 24 hrs by cut-plug method; type: functional; method in brief: as §1
[5] = test system: Escherichia coli; test: Antibacterial activity against Escherichia coli at 10 mg/ml after 24 hrs by cut-plug method; type: functional; method in brief: as §1
[6] = test system: HepG2; test: Cytotoxicity against human HepG2 by sulforhodamie B colorimetric assay; type: functional, cell-based
Method in brief: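 HEPG2 human liver cancer cells, compound-treated against untreated control. Read by SRB: TCA-fixed cultures stained 30 min with 0.4% w/v SRB in 1% acetic acid, bound dye extracted with 10 mM Tris, optical density read on a plate reader. Surviving fraction as percent growth. IC50 estimated by probit regression.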

[7] = test system: Fusarium oxysporum; test: Antifungal activity against Fusarium oxysporum at 10 mg/ml after 24 hrs by cut-plug method; type: functional; method in brief: as §1
[8] = Homo sapiens, HepG2, read-out: IC50

**Q.** What does the source list for CCN(CC)c1ccc(-c2cc(C(=O)O)nc3c2c(-c2cccnc2)nn3-c2ccccc2)cc1?
**A.** diameter of the inhibition zone (DIZ) [1]: inactive; diameter of the inhibition zone (DIZ) [2]: inactive; diameter of the inhibition zone (DIZ) [3]: inactive; diameter of the inhibition zone (DIZ) [4]: inactive; diameter of the inhibition zone (DIZ) [5]: inactive

**Q.** COc1ccc(-c2c(C#N)c(-c3cccnc3)nc3c2c(-c2cccnc2)nn3-c2ccccc2)cc1 was tested. Which IC50 [6, 8] did it give?
**A.** 3.73 µg/mL (≈ 7.76 µM)

**Q.** What about the “diameter of the inhibition zone (DIZ)” value [1] of the same compound?
**A.** inactive

**Q.** And the “diameter of the inhibition zone (DIZ)” value [2]?
**A.** inactive

**Q.** And the “diameter of the inhibition zone (DIZ)” value [4]?
**A.** inactive

**Q.** What about the “diameter of the inhibition zone (DIZ)” value [7] of the same compound?
**A.** inactive

**Q.** What about the “diameter of the inhibition zone (DIZ)” value [5] of the same compound?
**A.** inactive

**Q.** How did the “diameter of the inhibition zone (DIZ)” value [1] turn out when O=C(O)c1cc(-c2ccc(O)cc2)c2c(-c3cccnc3)nn(-c3ccccc3)c2n1 was run?
**A.** inactive

**Q.** What about the “diameter of the inhibition zone (DIZ)” value [3] of the same compound?
**A.** inactive

**Q.** What about the “diameter of the inhibition zone (DIZ)” value [4] of the same compound?
**A.** inactive

**Q.** And the “diameter of the inhibition zone (DIZ)” value [5]?
**A.** inactive

**Q.** Which results are given for O=C(O)c1cc(-c2ccc(Br)cc2)c2c(-c3cccnc3)nn(-c3ccccc3)c2n1?
**A.** diameter of the inhibition zone (DIZ) [1]: inactive; diameter of the inhibition zone (DIZ) [3]: inactive; diameter of the inhibition zone (DIZ) [4]: inactive; diameter of the inhibition zone (DIZ) [7]: inactive; diameter of the inhibition zone (DIZ) [5]: inactive

**Q.** With COc1cccc2c1C(=O)c1c(O)c3c(c(O)c1C2=O)C[C@@](O)(C(=O)CO)C[C@@H]3O[C@H]1C[C@H](N)[C@H](O)[C@H](C)O1 [DOXORUBICIN] as the compound, how does the IC50 [6, 8] read?
**A.** 3.73 µg/mL (≈ 6.86 µM)

**Q.** How did the “diameter of the inhibition zone (DIZ)” value [1] turn out when CN(C)c1ccc(-c2cc(C(=O)O)nc3c2c(-c2cccnc2)nn3-c2ccccc2)cc1 was run?
**A.** inactive

**Q.** And the “diameter of the inhibition zone (DIZ)” value [3]?
**A.** inactive

**Q.** What about the “diameter of the inhibition zone (DIZ)” value [5] of the same compound?
**A.** inactive

**Q.** For COc1ccc(-c2c(C#N)c(-c3ccc([N+](=O)[O-])cc3)nc3c2c(-c2cccnc2)nn3-c2ccccc2)cc1, which IC50 [6, 8] is on record?
**A.** 13.5 µg/mL (≈ 25.7 µM)

**Q.** And the “diameter of the inhibition zone (DIZ)” value [2]?
**A.** inactive

**Q.** What about the “diameter of the inhibition zone (DIZ)” value [3] of the same compound?
**A.** inactive

**Q.** And the “diameter of the inhibition zone (DIZ)” value [4]?
**A.** inactive

**Q.** What about the “diameter of the inhibition zone (DIZ)” value [7] of the same compound?
**A.** inactive

**Q.** What does the source list for COc1ccc(-c2c(C#N)c(-c3ccc(F)cc3)nc3c2c(-c2cccnc2)nn3-c2ccccc2)cc1?
**A.** IC50 [6, 8]: 3.43 µg/mL (≈ 6.89 µM); diameter of the inhibition zone (DIZ) [1]: inactive; diameter of the inhibition zone (DIZ) [3]: inactive; diameter of the inhibition zone (DIZ) [4]: inactive; diameter of the inhibition zone (DIZ) [7]: inactive; diameter of the inhibition zone (DIZ) [5]: inactive

**Q.** Which “diameter of the inhibition zone (DIZ)” value [1] does the source give for O=C(O)c1cc(-c2ccccc2)c2c(-c3cccnc3)nn(-c3ccccc3)c2n1 here?
**A.** inactive

**Q.** And the “diameter of the inhibition zone (DIZ)” value [3]?
**A.** inactive

**Q.** What about the “diameter of the inhibition zone (DIZ)” value [4] of the same compound?
**A.** inactive

**Q.** And the “diameter of the inhibition zone (DIZ)” value [7]?
**A.** inactive

**Q.** And the “diameter of the inhibition zone (DIZ)” value [5]?
**A.** inactive

**Q.** For COc1ccc(-c2cc(C(=O)O)nc3c2c(-c2cccnc2)nn3-c2ccccc2)cc1, which “diameter of the inhibition zone (DIZ)” value [1] is on record?
**A.** inactive

**Q.** What does the source list for COc1ccc(-c2c(C#N)c(-c3ccccc3)nc3c2c(-c2cccnc2)nn3-c2ccccc2)cc1?
**A.** IC50 ([6]; hepg2): Not Active; diameter of the inhibition zone (DIZ) [1]: inactive; diameter of the inhibition zone (DIZ) [2]: inactive; diameter of the inhibition zone (DIZ) [3]: inactive; diameter of the inhibition zone (DIZ) [4]: inactive; diameter of the inhibition zone (DIZ) [7]: inactive; diameter of the inhibition zone (DIZ) [5]: inactive

**Q.** What does the source list for COc1ccc(-c2c(C#N)c(-c3ccc(C)cc3)nc3c2c(-c2cccnc2)nn3-c2ccccc2)cc1?
**A.** IC50 [6, 8]: 4.34 µg/mL (≈ 8.79 µM); diameter of the inhibition zone (DIZ) [1]: inactive; diameter of the inhibition zone (DIZ) [3]: inactive; diameter of the inhibition zone (DIZ) [4]: inactive; diameter of the inhibition zone (DIZ) [7]: inactive

**Q.** Which IC50 [6, 8] does the source give for COc1ccc(-c2c(C#N)c(-c3ccc(Cl)cc3)nc3c2c(-c2cccnc2)nn3-c2ccccc2)cc1 here?
**A.** 4 µg/mL (≈ 7.78 µM)

**Q.** And the “diameter of the inhibition zone (DIZ)” value [1]?
**A.** inactive

**Q.** What about the “diameter of the inhibition zone (DIZ)” value [2] of the same compound?
**A.** inactive

**Q.** And the “diameter of the inhibition zone (DIZ)” value [3]?
**A.** inactive

**Q.** What about the “diameter of the inhibition zone (DIZ)” value [4] of the same compound?
**A.** inactive

**Q.** What about the “diameter of the inhibition zone (DIZ)” value [7] of the same compound?
**A.** inactive

**Q.** What about the “diameter of the inhibition zone (DIZ)” value [5] of the same compound?
**A.** inactive
